Assay results taken from ChEMBL document CHEMBL4673386, “The Bicyclic Form of galacto-Noeurostegine Is a Potent Inhibitor of β-Galactocerebrosidase” (ACS Med Chem Lett, 2021).

Tests used:
Galactocerebrosidase = target: T1, Galactocerebrosidase (Mus musculus, UniProt P54818); test: Inhibition of mouse N-terminal His6-tagged GALC expressed in HEK293T cells using p-nitrophenyl-beta-D-galactopyranoside as substrate
T1 sequence (P54818 whole entry): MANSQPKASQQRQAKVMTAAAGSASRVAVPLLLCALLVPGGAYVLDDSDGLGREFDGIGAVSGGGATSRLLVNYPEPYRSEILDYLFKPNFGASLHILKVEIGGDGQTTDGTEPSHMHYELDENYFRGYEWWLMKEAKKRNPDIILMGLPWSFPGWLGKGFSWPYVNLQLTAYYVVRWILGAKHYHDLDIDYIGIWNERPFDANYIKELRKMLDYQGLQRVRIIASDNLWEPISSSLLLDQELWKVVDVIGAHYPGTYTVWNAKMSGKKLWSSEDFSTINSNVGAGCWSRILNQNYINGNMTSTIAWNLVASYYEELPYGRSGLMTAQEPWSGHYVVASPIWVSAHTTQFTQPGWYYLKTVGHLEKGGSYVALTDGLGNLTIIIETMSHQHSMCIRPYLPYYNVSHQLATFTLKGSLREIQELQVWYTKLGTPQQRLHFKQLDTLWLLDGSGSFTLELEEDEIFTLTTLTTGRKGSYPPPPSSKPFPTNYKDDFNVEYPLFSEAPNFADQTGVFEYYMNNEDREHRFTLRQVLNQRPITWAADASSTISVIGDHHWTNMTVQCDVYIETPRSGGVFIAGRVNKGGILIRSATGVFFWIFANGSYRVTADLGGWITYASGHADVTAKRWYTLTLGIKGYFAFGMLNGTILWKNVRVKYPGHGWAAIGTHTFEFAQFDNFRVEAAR

[1] = Inhibition of Aspergillus oryzae beta-galactosidase using […] as substrate preincubated for 30 mins followed by substrate addition by UV-vis spectrophotometry analysis
[2] = Inhibition of green coffee beans beta-galactosidase using […] as substrate preincubated for 30 mins followed by substrate addition by UV-vis spectrophotometry analysis; set-up: species or system Coffea arabica
[3] = Inhibition of Escherichia coli beta-galactosidase using […] as substrate preincubated for 30 mins followed by substrate addition by UV-vis spectrophotometry analysis
[4] = target: T2, Galactocerebrosidase (Mus musculus) (UniProt P54818); test: Stabilization of mouse N-terminal His6-tagged GALC expressed in HEK293T cells assessed as melting temperature at 0.5 mM at pH 4.6 by differential scanning fluorimetry (reference value: 62.2 degreeC); assay type: cell-based
T2 sequence (whole entry): T1 sequence (P54818 whole entry)
Procedure, shortened: (§1)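 GALC thermal melt curves recorded with and without ligand at 0.5 mM, at pH values from 4.6 to 7.4. Tm is read from each curve, and ΔTm is taken against GALC alone at the same pH. Runs were done in triplicate.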

[5] = target: T2, Galactocerebrosidase (Mus musculus); test: Stabilization of mouse N-terminal His6-tagged GALC expressed in HEK293T cells assessed as melting temperature at 0.5 mM at pH 5.6 by differential scanning fluorimetry (reference value: 62.8 degreeC); assay type: cell-based; procedure, shortened: as §1
[6] = target: T2, Galactocerebrosidase (Mus musculus); test: Stabilization of mouse N-terminal His6-tagged GALC expressed in HEK293T cells assessed as melting temperature at 0.5 mM at pH 6.6 by differential scanning fluorimetry (reference value: 59.6 degreeC); assay type: cell-based; procedure, shortened: as §1
[7] = target: T2, Galactocerebrosidase (Mus musculus); test: Stabilization of mouse N-terminal His6-tagged GALC expressed in HEK293T cells assessed as melting temperature at 0.5 mM at pH 7.4 by differential scanning fluorimetry (reference value: 53.4 degreeC); assay type: cell-based; procedure, shortened: as §1
[8] = target: T2, Galactocerebrosidase (Mus musculus); test: Stabilization of mouse N-terminal His6-tagged GALC expressed in HEK293T cells assessed as change in melting temperature at pH 4.6 by differential scanning fluorimetry; assay type: cell-based; procedure, shortened: as §1
[9] = target: T2, Galactocerebrosidase (Mus musculus); test: Stabilization of mouse N-terminal His6-tagged GALC expressed in HEK293T cells assessed as change in melting temperature at pH 5.6 by differential scanning fluorimetry; assay type: cell-based; procedure, shortened: as §1
[10] = target: T2, Galactocerebrosidase (Mus musculus); test: Stabilization of mouse N-terminal His6-tagged GALC expressed in HEK293T cells assessed as change in melting temperature at pH 6.6 by differential scanning fluorimetry; assay type: cell-based; procedure, shortened: as §1
[11] = target: T2, Galactocerebrosidase (Mus musculus); test: Stabilization of mouse N-terminal His6-tagged GALC expressed in HEK293T cells assessed as change in melting temperature at pH 7.4 by differential scanning fluorimetry; assay type: cell-based; procedure, shortened: as §1

Structure (SMILES) | Ki (Galactocerebrosidase) [µM] | Ki [1] [µM] | Ki [2] [µM] | Ki [3] [µM] | Tm [4] [°C] | Tm [5] [°C] | Tm [6] [°C] | Tm [7] [°C] | ΔTm [8] [°C] | ΔTm [9] [°C] | ΔTm [10] [°C] | ΔTm [11] [°C]
OC[C@@H]1[C@H](O)[C@H](O)[C@@H]2CC[C@H]1N2 | 2300 | 0.13 | > 1000 | > 1000 | – | – | – | – | – | – | – | –
OC[C@@H]1[C@H](O)[C@H](O)[C@]2(O)CC[C@H]1N2 | 7 | 0.031 | > 1000 | > 1000 | 68 | 68 | 65 | 54.8 | 5.8 | 5.2 | 5.4 | 1.4
